Results on 14 molecules are retold here after ChEMBL document CHEMBL1140473, “Novel potent macrocyclic inhibitors of the hepatitis C virus NS3 protease: use of cyclopentane and cyclopentene P2-motifs” (Bioorg Med Chem, 2007).

Assay [1] is described as follows: Inhibition of HCV 1a recombinant full length NS3/4A protease. Also on record: species or system Hepatitis C virus subtype 1a. Put shortly:
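Preincubated 30 min at room temperature, then started with 2 μM FRET substrate RET S1. Fluorescence (ex 355/em 500 nm) followed 20 min. IC50 by non-linear fit; Ki = IC50/(1+S/Km), assuming competitive inhibition.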

Assay [2] has as its system Hepatitis C virus. As to the kind of experiment: Antiviral activity against HCV 1b replicon in Huh7 cells after 48 hrs. It counts as functional, organism-based, Hepacivirus hominis. Conditions: genotype 1b, Huh-7, 48 h. Put shortly: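 Huh-7 cells carrying a subgenomic genotype 1b replicon with firefly luciferase, kept under 0.5 mg/ml G418. Cells seeded at 1500 per well, dosed after 24 h with fivefold serial dilutions (DMSO ≤1% final), incubated 48 h, then lysed for luciferase read-out. EC50 is the concentration lowering luciferase signal 50% versus untreated control.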
(In general: A replicon is a self-replicating genome or part of one, used to study replication in cells.)

Assay [3] addresses Cathepsin B (Homo sapiens, UniProt P07858). The assay is described as follows: Inhibition of human cathepsin B.
Assay [4] can be described thus: Inhibition of human chymotrypsin.
Assay [5] can be described thus: Inhibition of human elastase.

The structures appear in SMILES notation.

As a reminder, the Ki is the dissociation constant of the complex between target and ligand, obtained from inhibition or displacement. What is called EC50 is the midpoint of the concentration-response curve. Low values mean greater potency, high ones weaker potency. In the case of `COc1ccc2c(O[C@@H]3C[C@H]4C(=O)N[C@]5(C(=O)O)C[C@H]5C=CCCCCN(NC(=O)OC(C)(C)C)C(=O)[C@@H]4C3)cc(-c3ccccc3)nc2c1`, the Ki in assay [1] was found to be 31 nM. The EC50 in assay [2] is greater than 10000 nM.

In the case of `COc1ccc2c(O[C@@H]3C[C@H]4C(=O)N[C@]5(C(=O)NS(=O)(=O)C6CC6)C[C@H]5C=CCCCCN(NC(=O)OC(C)(C)C)C(=O)[C@@H]4C3)cc(-c3ccccc3)nc2c1`, the Ki in assay [1] amounted to 0.07 nM. For the same molecule, the midpoint of the response in assay [2], the EC50, lay at 530 nM.

As to `COc1ccc2c(O[C@H]3CC4C(=O)N(N)CCCCCCC=C[C@@H]5C[C@@]5(C(=O)O)NC(=O)[C@@H]4C3)cc(-c3ccccc3)nc2c1` (stereo partly specified), the Ki in assay [1] is greater than 10000 nM. Besides, the EC50 in assay [2] is greater than 10000 nM.

`COc1ccc2c(O[C@H]3CC4C(=O)N(NC(=O)OC(C)(C)C)CCCCCCC=C[C@@H]5C[C@@]5(C(=O)O)NC(=O)[C@@H]4C3)cc(-c3ccccc3)nc2c1` (stereo partly specified): in assay [1], the Ki is greater than 10000 nM. The molecule also came in with an EC50 in assay [2] greater than 10000 nM.

Take `COc1ccc2c(O[C@@H]3C[C@H]4C(=O)N[C@]5(C(=O)O)C[C@H]5/C=C\CCCCCN(N)C(=O)[C@@H]4C3)cc(-c3ccccc3)nc2c1`: the Ki in assay [1] came to 120 nM. In assay [2], this molecule returned an EC50 greater than 10000 nM.

For the molecule `COc1ccc2c(O[C@H]3C=C4C(=O)N(N)CCCCC/C=C\[C@@H]5C[C@@]5(C(=O)O)NC(=O)[C@@H]4C3)cc(-c3ccccc3)nc2c1`, the Ki in assay [1] stood at 110 nM. This molecule also displayed an EC50 in assay [2] of 4500 nM.

For the molecule `COc1ccc2c(O[C@@H]3C[C@H]4C(=O)N[C@]5(C(=O)O)C[C@H]5C=CCCCCN(C)C(=O)[C@@H]4C3)cc(-c3ccccc3)nc2c1`, the Ki in assay [1] turned out to be 44 nM. Further, a half-maximal response in assay [2] (EC50) required 2200 nM.

Consider `COc1ccc2c(O[C@H]3C[C@H]4C(=O)NCCCCC=C[C@@H]5C[C@@]5(C(=O)O)NC(=O)[C@@H]4C3)cc(-c3ccccc3)nc2c1`, for which, in assay [1], the Ki was determined as 260 nM. The molecule also displayed an EC50 in assay [2] greater than 10000 nM.

For the molecule `COc1ccc2c(O[C@@H]3C[C@H]4C(=O)N[C@]5(C(=O)NS(=O)(=O)C6CC6)C[C@H]5C=CCCCCN(C)C(=O)[C@@H]4C3)cc(-c3ccccc3)nc2c1`, the Ki in assay [3] is 2200 nM; in assay [4] it was greater than 5000 nM; in assay [1], 0.41 nM; in assay [5], greater than 5000 nM. Further, the response in assay [2] was half-maximal at 9.1 nM (EC50).

As for `COc1ccc2c(O[C@@H]3C[C@H]4C(=O)N[C@]5(C(=O)O)C[C@H]5C=CCCCCN(N)C(=O)[C@@H]4C3)cc(-c3ccccc3)nc2c1`, the Ki in assay [1] stood at 6 nM. Further, the EC50 in assay [2] is 7600 nM.

On to `COc1ccc2c(O[C@@H]3C[C@H]4C(=O)N[C@]5(C(=O)O)C[C@H]5/C=C\CCCN(NC(=O)OC(C)(C)C)C(=O)[C@@H]4C3)cc(-c3ccccc3)nc2c1`, for which, in assay [1], the Ki is 130 nM. Moreover, in assay [2], the EC50 is greater than 10000 nM.

On to `COc1ccc2c(O[C@@H]3C[C@H]4C(=O)N[C@]5(C(=O)NS(=O)(=O)C6CC6)C[C@H]5C=CCCCCN(N)C(=O)[C@@H]4C3)cc(-c3ccccc3)nc2c1`, for which the Ki in assay [1] came out at 0.19 nM. This molecule gave an EC50 in assay [2] of 33 nM.

Turning to `COc1ccc2c(O[C@@H]3C[C@H]4C(=O)N[C@]5(C(=O)O)C[C@H]5/C=C\CCCCCN(NC(=O)OC(C)(C)C)C(=O)[C@@H]4C3)cc(-c3ccccc3)nc2c1`, the Ki in assay [1] amounted to 710 nM. In addition, in assay [2], the EC50 is greater than 10000 nM.

Take `COc1ccc2c(O[C@H]3C[C@H]4C(=O)NCCCCC=C[C@@H]5C[C@@]5(C(=O)NS(=O)(=O)C5CC5)NC(=O)[C@@H]4C3)cc(-c3ccccc3)nc2c1`: in assay [1], the Ki stood at 2.2 nM. In addition, in assay [2], the EC50 came to 4400 nM.
